High-throughput results (PubChem BioAssay)
SENP7 inh: SENP7 protease inhibitors, primary screen, biochemical, luminescence, uHTS | inhibition, % at 5 µM | AID 434973, 2010 | Sentrin-specific protease 7 (Homo sapiens), Q9BQF6 | 1.5% of 330,000 active | recombinant SENP7, Z-RLRGG-aminoluciferin luminescence, 40 min;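 active = inhibition above about 50% at the single test dose, limit read from the data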;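 also: plate controls were DMSO with enzyme for no effect and no enzyme buffer wells for full effect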
SENP6 inh: SENP6 protease inhibitors, primary screen, biochemical, luminescence, uHTS. Recombinant SENP6 catalytic domain, aminoluciferin luminescence. inhibition, % at 10 µM. 1.8% of 330,000 active. AID 2599, 2010;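 active = inhibition above about 50% at the single tested dose, limit read from the data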;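 also: plate controls were DMSO wells with enzyme for no effect and DMSO wells lacking enzyme for full effect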
Target sequence (Q9GZR1 628-1112 limits assumed): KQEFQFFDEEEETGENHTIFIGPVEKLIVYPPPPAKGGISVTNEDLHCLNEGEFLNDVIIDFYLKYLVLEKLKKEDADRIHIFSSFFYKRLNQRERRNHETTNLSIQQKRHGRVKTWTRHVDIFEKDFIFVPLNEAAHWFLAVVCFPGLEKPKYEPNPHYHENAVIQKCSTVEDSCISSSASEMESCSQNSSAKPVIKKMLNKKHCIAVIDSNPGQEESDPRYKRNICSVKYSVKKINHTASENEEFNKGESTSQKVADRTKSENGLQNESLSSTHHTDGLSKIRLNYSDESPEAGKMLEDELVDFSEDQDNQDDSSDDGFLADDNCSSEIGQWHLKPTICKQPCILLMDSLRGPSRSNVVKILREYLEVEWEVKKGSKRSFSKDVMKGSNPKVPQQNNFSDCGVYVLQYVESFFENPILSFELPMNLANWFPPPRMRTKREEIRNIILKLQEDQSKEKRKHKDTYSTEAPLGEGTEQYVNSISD
SENP1 inh: human SENP1 catalytic domain inhibitors, primary screen, biochemical, FRET, uHTS | 0.21% of 360,000 active | AID 624204, 2012 | Sentrin-specific protease 1 (Homo sapiens), Q9P0U3 | recombinant SENP1 catalytic domain, CyPet-SUMO1-YPet FRET cleavage | inhibition, % at 10 µM;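 active = inhibition at least 30% at 10 µM, raw YFP signal under a set limit, fluorescence ratio 0.5 to 1.5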;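 also: 0% = enzyme with DMSO and 100% = no enzyme wells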
Target sequence (Q9P0U3 419-644 limits assumed): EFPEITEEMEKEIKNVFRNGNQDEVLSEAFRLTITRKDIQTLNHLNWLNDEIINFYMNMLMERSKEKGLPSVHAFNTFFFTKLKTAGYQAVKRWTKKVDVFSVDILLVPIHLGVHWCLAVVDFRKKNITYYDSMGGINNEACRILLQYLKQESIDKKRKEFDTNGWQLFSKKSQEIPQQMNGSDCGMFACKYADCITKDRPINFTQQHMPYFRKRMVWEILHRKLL
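System: Recombinant human SENP1 catalytic domain, His6-tagged | Incubation: Enzyme reaction for 50 min at room temperature, dark | Medium: Tris pH 8 with BME, BSA, NP40 and catalase | Also added: 25 nM SUMO1 FRET substrate | Compound: 10 µM single point, 0.5% DMSO | Measured by: FRET fluorescence in CFP and YFP emission channels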
HSP90 inh: HSP90 inhibitors, primary screen, cell lysate, luminescence; AID 1789, 2009; Rabbit reticulocyte lysate, luciferase refolding luminescence, 3 h; inhibition, % at 5.6 µM; 0.91% of 290,000 active; Heat shock protein HSP 90 (rabbit reticulocyte lysate; luciferase refolding);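 active = inhibition above the screen-wide mean plus 3 SD, computed separately per campaign, cut at about 16% in these data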;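 also: 0% = DMSO wells and 100% = 60 µM geldanamycin wells; inhibitors lower the luminescence because luciferase stays unfolded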
SENP8 block-1: SENP8 protease inhibitors, primary screen, biochemical, luminescence; purified SENP8, Z-RLRGG-aminoluciferin cleavage; inhibition, % at 10 µM; 1.2% of 330,000 active; in the data active = inhibition above about 50%
SENP8 block-2: human SENP8 protease inhibitors, primary screen, biochemical, fluorescence, Nedd8 protein substrate, uHTS; 0.64% of 360,000 active; AID 602440, 2012; recombinant SENP8; inhibition, % at 20 µM; in the data active = inhibition mostly above about 40%, no sharp cut-off; inactive = mostly below about 27%
SENP8 conf: SENP8 protease inhibitors, retest, confirmation, biochemical, luminescence, single concentration; shares compounds with SENP7 inh; Recombinant SENP8, Z-RLRGG-aminoluciferin luminescence, 60 min; inhibition, % at 12.5 µM; 40% of 6,200 active; AID 488912, 2010;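 active = mean inhibition across replicates above about 50%, limit read from the data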
SENP6 conf: SENP6 protease inhibitors, confirmation, biochemical, luminescence, single concentration. shares compounds with SENP7 inh. recombinant SENP6, Z-RLRGG-aminoluciferin luminescence. inhibition, % at 12.5 µM. 58% of 6,200 active. AID 488915, 2010
SENP7 conf: SENP7 protease inhibitors, retest, confirmation, biochemical, luminescence, single concentration; AID 488917, 2010; recombinant SENP7, Z-RLRGG-aminoluciferin luminescence, 40 min; 69% of 6,200 active; inhibition, % at 12.5 µM; shares compounds with SENP7 inh
Casp3 select: caspase-3 protease inhibitors, confirmation, selectivity assay for SENP inhibitor project, biochemical, single concentration. shares compounds with SENP7 inh. purified caspase-3, Z-DEVD-aminoluciferin luminescence, 60 min. inhibition, % at 12.5 µM. 60% of 6,200 active. AID 488918, 2010;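 active = mean inhibition above about 50%, limit read from the data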;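 also: plate controls were enzyme with DMSO for no effect and wells without caspase-3 for full effect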
Luc interf: luminescence interference (SENP counter-screen); Pre-incubated SENP8/Z-RLRGG-aminoluciferin, luciferase luminescence interference; shares compounds with SENP7 inh; 39% of 6,200 active; inhibition, % at 12.5 µM;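 active = mean inhibition above about 50% when retested at one dose, limit read from the data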;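 also: plate controls were DMSO wells with completed reaction for no effect and substrate without enzyme for full effect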
* = called active by the depositor; · = not tested or not shown. In the library only some 2.9% were active in any assay of this set; here they are far more common.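 The calls were made as follows, unless noted: active = mean inhibition above about 50% in the one-dose retest (limit read from the data); inactive = the rest.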

SMILES | SENP7 inh | SENP6 inh | SENP1 inh | HSP90 inh | SENP8 block-1 | SENP8 block-2 | SENP8 conf | SENP6 conf | SENP7 conf | Casp3 select | Luc interf
CCOc1ccccc1NC(=O)Nc1ccc2c(c1)CCC2 | 52.9* | 69.5* | 2.3 | -4.1 | 47.5 | 10.8 | 53.4* | 68.0* | 87.0* | 36.2 | 47.9
CCN1C(=O)c2ccc(C(=O)NCc3ccccc3)cc2C1=O | 7.1 | 2.7 | 1.1 | 0.1 | 2.1 | 31.4 | · | · | · | · | ·
COc1ccc(NC(=O)C2Cc3c(-c4cccc(C(N)=O)c4)ccnc3O2)cc1 (stereo not given) | · | · | -2.6 | · | · | -1.7 | · | · | · | · | ·
Cc1cccc2c(N=NC(=O)c3ccc(NS(=O)(=O)c4cccs4)cc3)c(O)[nH]c12 | -6.1 | -8.9 | 2.5 | · | 8.0 | 24.2 | · | · | · | · | ·
C/C(=N\OC(=O)c1ccc(Br)cc1)c1ccccn1 | 97.1* | 96.9* | 4.9 | -3.3 | 92.6* | 14.1 | 43.2 | 53.5* | 44.3 | 46.3 | 11.5
COc1cc(CCC(=O)OCC(=O)Nc2cc(S(=O)(=O)N3CCOCC3)ccc2Cl)cc(OC)c1OC | · | · | 1.9 | · | · | -2.4 | · | · | · | · | ·
O=C(O)c1cccc(NC(=S)NC(NC(=O)c2ccccc2[N+](=O)[O-])C(Cl)(Cl)Cl)c1 (stereo not given) | -0.5 | 5.9 | 3.4 | 0.7 | 3.3 | 5.6 | · | · | · | · | ·
CCOC(=O)N=S(N)(=O)c1ccc(Cl)cc1 (stereo not given) | 2.4 | 1.2 | 0.8 | -1.0 | 50.7* | 13.0 | -22.1 | -13.3 | -8.2 | -9.3 | -4.9
COc1ccccc1NC(=O)Cc1cccc2ccccc12 | 12.2 | -34.6 | 0.1 | 0.7 | 1.8 | 6.0 | · | · | · | · | ·
CCOc1cccc(-c2nc3cc(C)ccc3o2)c1 | 46.4 | 79.4* | -0.5 | -2.5 | 39.9 | 14.2 | 24.0 | 48.8 | 83.0* | 44.6 | 35.8
O=C(OCC(=O)N1CCCC1=O)c1ccc(O)cc1O | -4.7 | -11.1 | 2.6 | · | -19.0 | 3.1 | · | · | · | · | ·
O=[N+]([O-])c1ccc(O)c(C=Nc2cccc3ncccc23)c1 | 41.8 | 89.9* | -5.2 | 6.1 | 74.7* | 2.0 | 1.8 | 2.3 | -1.7 | 2.0 | -1.3
Cc1ccc(CN=c2c([N+](=O)[O-])nn(-c3ccc4c(c3)OCCO4)n2O)cc1 | 34.6 | 59.0* | 2.4 | -2.3 | 16.0 | 21.1 | 20.5 | 30.3 | 57.6* | 13.7 | 5.8
CCNC(=O)Oc1ccc[nH]c1=O | 14.0 | 51.2* | 1.1 | 2.9 | 13.0 | 16.3 | -3.4 | 0.0 | -6.0 | 4.0 | 3.0
c1csc(-c2nc(-c3ccc(-c4ccon4)s3)no2)c1 | 88.1* | 51.4* | -14.1 | -0.2 | 43.9 | -231.1 | 3.8 | 15.5 | 15.4 | 23.9 | 7.8
CCOC(=O)N1CCN(C(=O)Nc2cccc3ccccc23)CC1 | 18.2 | 51.9* | -0.6 | 2.2 | 0.2 | -309.9 | 6.8 | 8.0 | 8.6 | 4.5 | 4.9
CCCC(=O)N1CCC1(C)C(=O)Nc1ccc(OC(F)F)cc1 (stereo not given) | · | · | 2.3 | · | · | 29.5 | · | · | · | · | ·
Cc1ccc2oc(-c3ccccc3)nc2c1 | 93.3* | 95.0* | -1.7 | -4.7 | 88.1* | -27.6 | -5.4 | 74.9* | 100.2* | 45.8 | 9.3
Fc1ccc(-c2nc3ccc(Cl)cn3c2Cc2cccc(F)c2)cc1 | · | · | 10.3 | · | · | -184.7 | · | · | · | · | ·
COc1ccc(Cn2c(O)c(C=Nc3ccccc3C(=O)O)c3ccccc3c2=O)cc1 | -2.9 | 12.4 | -65.7 | -2.5 | -7.7 | 35.6 | · | · | · | · | ·
CC(C)Oc1ccc(S(=O)(=O)N2CCOCC2)cc1NC(=O)CSC(=S)N1CCCC1 | · | · | -0.2 | · | · | 11.4 | · | · | · | · | ·
COc1ccc(C(=O)Nc2cc(OC)cc(OC)c2)cc1 | 89.0* | 87.1* | 2.8 | 1.1 | 80.8* | 14.9 | 86.2* | 82.7* | 96.3* | 88.4* | 82.7*
c1ccc(-c2ccccc2-c2nc(-c3ccncc3)no2)cc1 | 7.7 | -11.2 | 1.2 | 1.9 | 5.5 | 16.8 | · | · | · | · | ·
O=C(NC1CCSc2ccccc21)c1ccc(F)c(S(=O)(=O)N2CCOCC2)c1 (stereo not given) | -6.6 | -4.9 | -0.1 | 4.6 | -9.6 | 11.2 | · | · | · | · | ·
Cc1cc(C)nc(N/N=C/C2=C(N3CCOCC3)C(=C\c3ccc(Cl)cc3)/CC2)n1 | 5.2 | 10.6 | -0.9 | 1.8 | 2.6 | -311.1 | · | · | · | · | ·
SMILES | SENP7 inh | SENP6 inh | SENP1 inh | HSP90 inh | SENP8 block-1 | SENP8 block-2 | SENP8 conf | SENP6 conf | SENP7 conf | Casp3 select | Luc interf
O=C(CSc1nnc(NC(=O)c2ccccc2F)s1)Nc1ccccc1F | 61.0* | 80.4* | 1.2 | 0.3 | 69.2* | -80.8 | 47.4 | 78.6* | 90.6* | 86.7* | 13.2
O=C(Nc1ccccc1)c1ccc(OC(=O)c2ccccc2)cc1 | 81.0* | 53.8* | 0.2 | -1.8 | 12.7 | 4.6 | 3.9 | 8.2 | 12.3 | 9.2 | -0.1
C=CCOc1ccccc1CNCCNC(=O)c1nonc1N | 1.3 | 32.3 | -0.8 | 2.6 | 0.6 | -19.7 | · | · | · | · | ·
Cc1ccc(NC(=S)Nc2cccc3cnccc23)cc1C | 15.3 | 64.7* | -9.4 | 4.8 | 54.4* | -211.8 | 11.8 | 20.2 | 8.5 | -0.5 | -1.4
CC(Oc1ccc(Br)cc1)C(=O)Nc1ccc(S(=O)(=O)Nc2nccs2)cc1 (stereo not given) | -1.7 | 15.3 | 3.4 | -1.5 | 10.6 | -5.8 | · | · | · | · | ·
O=C(O)Cc1ccc2sc(-c3ccccc3)nc2c1 | 90.7* | 98.9* | 0.6 | -0.1 | 92.5* | -1.9 | 96.4* | 97.0* | 100.8* | 97.3* | 96.0*
c1ccc(-c2cn3nc4c(nc3n2)CCCC4)cc1 | 25.7 | 50.2* | -15.5 | 4.5 | 46.1 | -436.1 | 86.2* | 94.3* | 96.1* | 93.9* | 35.6
c1ccc2c(c1)c1cccc3ccc4cccc2c4c31 | -7.5 | -15.0 | -5.1 | · | -2.8 | -386.4 | · | · | · | · | ·
CCOc1ccc(NS(=O)(=O)c2cc3c4c(c2)C(C)C(=O)N4CCC3)cc1 (stereo not given) | 6.6 | -12.2 | -0.6 | -2.4 | -16.9 | 9.7 | · | · | · | · | ·
